Reference: ChEMBL document CHEMBL4732040, “Irreversible inhibition of BoNT/A protease: proximity-driven reactivity contingent upon a bifunctional approach” (RSC Med Chem, 2021)
Structures can show the parent of a compound that is named as a salt. Active and inactive are the calls of the source. The calls are words filed in the database; no cut-off is given here.

Legend:
[1] = target: Botulinum neurotoxin type A (Clostridium botulinum) (UniProt P0DPI0); experiment: Time dependent inhibition of Clostridium botulinum BoNT/A light chain (1 to 425 residues) using SNAPtide flp6 as substrate by FRET assay; conditions: dose 100.0 µM, time hrs <=8
[2] = GSH reactivity assessed as pseudo first order rate constant at 1 mM in presence of glutathione; type: physicochemical; conditions: 1000 µM
HEK293 = experiment: Cytotoxicity against human HEK293 cells assessed as reduction in cell viability incubated for 24 hrs by MTT assay; type: cell-based; conditions: for Activity: human, hek293, 24 h, time 24 hrs
How it was run: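 HEK293 cells were exposed to compound for 24 h before viability read-out. The paper reports n = 3, with error bars as SD.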

[3] = target: Macrophage metalloelastase (Homo sapiens, UniProt P39900); experiment: Inhibition of MMP-12 (unknown origin) at 25 uM using TQ3-GABA-Pro-Cha-Abu-Smc-His-Ala-Dab(6'-TAMRA)-Ala-Lys-NH2 as substrate bu fluorometric analysis
How it was run: (§1)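 Residual activity of each MMP in the panel was measured in the presence of compound at 25 μM.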

[4] = target: Matrix metalloproteinase-14 (Homo sapiens, UniProt P50281); experiment: Inhibition of MMP-14 (unknown origin) at 25 uM using TQ3-GABA-Pro-Cha-Abu-Smc-His-Ala-Dab(6'-TAMRA)-Ala-Lys-NH2 as substrate bu fluorometric analysis; how it was run: as §1
[5] = target: 72 kDa type IV collagenase (Homo sapiens, UniProt P08253); experiment: Inhibition of MMP-2 (unknown origin) at 25 uM using TQ3-GABA-Pro-Cha-Abu-Smc-His-Ala-Dab(6'-TAMRA)-Ala-Lys-NH2 as substrate bu fluorometric analysis; how it was run: as §1
Matrilysin = target: T1, Matrilysin (Homo sapiens, UniProt P09237); experiment: Inhibition of MMP-7 (unknown origin) at 25 uM using TQ3-GABA-Pro-Cha-Abu-Smc-His-Ala-Dab(6'-TAMRA)-Ala-Lys-NH2 as substrate bu fluorometric analysis; how it was run: as §1
T1 sequence (P09237 whole entry): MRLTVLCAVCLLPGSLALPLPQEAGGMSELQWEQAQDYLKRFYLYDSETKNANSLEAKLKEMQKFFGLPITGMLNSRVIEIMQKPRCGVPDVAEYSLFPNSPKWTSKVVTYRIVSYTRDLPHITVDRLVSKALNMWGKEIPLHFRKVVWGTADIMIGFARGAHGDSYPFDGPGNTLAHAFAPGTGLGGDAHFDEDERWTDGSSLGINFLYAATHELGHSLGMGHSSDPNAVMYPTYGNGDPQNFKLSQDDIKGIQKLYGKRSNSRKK

Collagenase 3 = Collagenase 3 (Homo sapiens, UniProt P45452); experiment: Inhibition of MMP-13 (unknown origin) at 25 uM using TQ3-GABA-Pro-Cha-Abu-Smc-His-Ala-Dab(6'-TAMRA)-Ala-Lys-NH2 as substrate bu fluorometric analysis; how it was run: as §1
Stromelysin-1 = Stromelysin-1 (Homo sapiens, UniProt P08254); experiment: Inhibition of MMP-3 (unknown origin) at 25 uM using TQ3-GABA-Pro-Cha-Abu-Smc-His-Ala-Dab(6'-TAMRA)-Ala-Lys-NH2 as substrate bu fluorometric analysis; how it was run: as §1
Neutrophil collagenase = Neutrophil collagenase (Homo sapiens, UniProt P22894); experiment: Inhibition of MMP-8 (unknown origin) at 25 uM using TQ3-GABA-Pro-Cha-Abu-Smc-His-Ala-Dab(6'-TAMRA)-Ala-Lys-NH2 as substrate bu fluorometric analysis; how it was run: as §1
Interstitial collagenase = target: T2, Interstitial collagenase (Homo sapiens, UniProt P03956); experiment: Inhibition of MMP-1 (unknown origin) at 25 uM using TQ3-GABA-Pro-Cha-Abu-Smc-His-Ala-Dab(6'-TAMRA)-Ala-Lys-NH2 as substrate bu fluorometric analysis; how it was run: as §1
T2 sequence (P03956 whole entry): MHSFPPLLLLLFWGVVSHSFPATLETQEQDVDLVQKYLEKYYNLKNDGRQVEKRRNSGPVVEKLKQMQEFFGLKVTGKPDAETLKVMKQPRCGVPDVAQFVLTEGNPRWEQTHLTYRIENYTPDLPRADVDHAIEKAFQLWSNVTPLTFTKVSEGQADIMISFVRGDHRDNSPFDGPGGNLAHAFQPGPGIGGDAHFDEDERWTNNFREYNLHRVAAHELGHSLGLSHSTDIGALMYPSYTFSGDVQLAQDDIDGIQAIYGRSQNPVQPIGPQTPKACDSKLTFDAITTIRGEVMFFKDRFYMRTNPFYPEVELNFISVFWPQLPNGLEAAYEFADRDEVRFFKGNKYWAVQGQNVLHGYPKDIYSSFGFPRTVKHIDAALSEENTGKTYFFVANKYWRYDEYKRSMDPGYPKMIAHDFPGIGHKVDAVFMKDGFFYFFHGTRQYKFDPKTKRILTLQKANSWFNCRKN

[6] = target: T3, Matrix metalloproteinase-19 (Homo sapiens, UniProt Q99542); experiment: Inhibition of MMP-19 (unknown origin) at 25 uM using TQ3-GABA-Pro-Cha-Abu-Smc-His-Ala-Dab(6'-TAMRA)-Ala-Lys-NH2 as substrate bu fluorometric analysis; how it was run: as §1
T3 sequence (Q99542 whole entry): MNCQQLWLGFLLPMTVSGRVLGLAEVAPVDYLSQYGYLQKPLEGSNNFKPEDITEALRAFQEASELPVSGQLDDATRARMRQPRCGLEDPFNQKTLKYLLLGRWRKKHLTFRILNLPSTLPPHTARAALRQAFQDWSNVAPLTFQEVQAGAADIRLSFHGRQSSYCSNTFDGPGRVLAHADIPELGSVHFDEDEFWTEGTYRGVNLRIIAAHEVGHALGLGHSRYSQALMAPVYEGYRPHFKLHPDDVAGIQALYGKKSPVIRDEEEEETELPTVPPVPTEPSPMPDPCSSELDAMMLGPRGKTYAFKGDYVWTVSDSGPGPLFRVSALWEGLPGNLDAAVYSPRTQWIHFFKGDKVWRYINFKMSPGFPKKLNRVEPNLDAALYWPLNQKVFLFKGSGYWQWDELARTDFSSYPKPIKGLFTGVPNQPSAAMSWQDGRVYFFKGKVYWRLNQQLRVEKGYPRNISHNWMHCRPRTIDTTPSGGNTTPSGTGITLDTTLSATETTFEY

[7] = target: Botulinum neurotoxin type A (Clostridium botulinum) (UniProt P0DPI0); experiment: Irreversible inhibition of Clostridium botulinum BoNT/A light chain (1 to 425 residues) assessed as ratio of Kinact/Ki using SNAPtide flp6 as substrate inhibited for 1 hr by FRET assay
[8] = GSH reactivity assessed as half life at 1 mM in presence of glutathione; type: physicochemical

Sequence of Neutrophil collagenase (P22894 whole entry): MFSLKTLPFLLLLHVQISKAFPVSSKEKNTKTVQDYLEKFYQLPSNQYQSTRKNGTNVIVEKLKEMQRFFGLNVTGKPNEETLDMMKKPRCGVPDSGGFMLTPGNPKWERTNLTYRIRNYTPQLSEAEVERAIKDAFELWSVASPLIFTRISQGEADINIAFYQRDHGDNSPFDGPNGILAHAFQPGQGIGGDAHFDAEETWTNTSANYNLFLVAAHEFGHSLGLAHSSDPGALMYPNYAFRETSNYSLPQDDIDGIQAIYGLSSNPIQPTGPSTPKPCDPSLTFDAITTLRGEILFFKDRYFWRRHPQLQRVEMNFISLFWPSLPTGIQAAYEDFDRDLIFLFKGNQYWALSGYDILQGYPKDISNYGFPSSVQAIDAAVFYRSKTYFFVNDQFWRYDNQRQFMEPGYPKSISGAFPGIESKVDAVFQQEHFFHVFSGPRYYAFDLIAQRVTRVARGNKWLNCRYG
Sequence of Stromelysin-1 (P08254 whole entry): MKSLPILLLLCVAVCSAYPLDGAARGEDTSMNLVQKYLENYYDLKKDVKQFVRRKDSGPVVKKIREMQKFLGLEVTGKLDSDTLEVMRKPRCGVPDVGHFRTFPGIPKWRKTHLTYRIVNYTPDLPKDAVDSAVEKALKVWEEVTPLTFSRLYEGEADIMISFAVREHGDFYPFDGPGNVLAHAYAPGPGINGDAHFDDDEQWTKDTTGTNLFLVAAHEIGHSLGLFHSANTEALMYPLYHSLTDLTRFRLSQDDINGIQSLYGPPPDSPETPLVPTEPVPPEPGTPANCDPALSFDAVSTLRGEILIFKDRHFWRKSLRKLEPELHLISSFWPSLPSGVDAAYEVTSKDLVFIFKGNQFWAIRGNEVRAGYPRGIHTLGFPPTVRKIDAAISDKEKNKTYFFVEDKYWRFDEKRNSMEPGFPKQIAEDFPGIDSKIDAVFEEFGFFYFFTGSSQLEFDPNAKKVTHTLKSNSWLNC
Sequence of 72 kDa type IV collagenase (P08253 whole entry): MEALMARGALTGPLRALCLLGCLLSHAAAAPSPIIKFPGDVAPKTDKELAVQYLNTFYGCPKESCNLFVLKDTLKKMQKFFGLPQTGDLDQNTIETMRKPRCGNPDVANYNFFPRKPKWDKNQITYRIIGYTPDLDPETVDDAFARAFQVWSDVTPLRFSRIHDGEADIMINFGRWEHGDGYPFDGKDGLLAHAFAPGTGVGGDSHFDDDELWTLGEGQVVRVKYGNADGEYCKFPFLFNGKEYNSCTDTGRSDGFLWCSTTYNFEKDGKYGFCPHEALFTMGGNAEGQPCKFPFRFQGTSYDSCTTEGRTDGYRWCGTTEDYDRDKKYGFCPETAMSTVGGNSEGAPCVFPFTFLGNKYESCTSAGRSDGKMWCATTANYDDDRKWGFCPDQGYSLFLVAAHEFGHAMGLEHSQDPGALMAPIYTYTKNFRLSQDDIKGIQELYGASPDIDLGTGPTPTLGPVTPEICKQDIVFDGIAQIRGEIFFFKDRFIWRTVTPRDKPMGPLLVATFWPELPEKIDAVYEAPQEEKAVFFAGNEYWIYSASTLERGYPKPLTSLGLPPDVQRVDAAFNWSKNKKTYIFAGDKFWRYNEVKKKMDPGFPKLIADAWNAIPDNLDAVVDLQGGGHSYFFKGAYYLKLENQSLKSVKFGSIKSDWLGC
Sequence of Botulinum neurotoxin type A (Clostridium botulinum) (P0DPI0 2-448 limits assumed): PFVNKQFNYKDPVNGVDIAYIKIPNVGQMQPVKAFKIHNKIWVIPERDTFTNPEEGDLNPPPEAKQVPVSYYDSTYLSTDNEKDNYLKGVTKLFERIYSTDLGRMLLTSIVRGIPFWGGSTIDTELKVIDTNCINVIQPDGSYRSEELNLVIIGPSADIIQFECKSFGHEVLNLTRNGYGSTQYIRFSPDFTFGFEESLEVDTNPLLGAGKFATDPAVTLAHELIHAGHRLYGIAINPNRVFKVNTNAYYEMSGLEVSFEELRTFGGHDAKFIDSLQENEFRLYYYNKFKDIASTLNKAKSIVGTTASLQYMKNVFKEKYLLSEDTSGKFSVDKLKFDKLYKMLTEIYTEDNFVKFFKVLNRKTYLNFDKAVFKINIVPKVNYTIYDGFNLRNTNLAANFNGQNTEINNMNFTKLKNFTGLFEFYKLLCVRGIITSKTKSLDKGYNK
Sequence of Macrophage metalloelastase (P39900 whole entry): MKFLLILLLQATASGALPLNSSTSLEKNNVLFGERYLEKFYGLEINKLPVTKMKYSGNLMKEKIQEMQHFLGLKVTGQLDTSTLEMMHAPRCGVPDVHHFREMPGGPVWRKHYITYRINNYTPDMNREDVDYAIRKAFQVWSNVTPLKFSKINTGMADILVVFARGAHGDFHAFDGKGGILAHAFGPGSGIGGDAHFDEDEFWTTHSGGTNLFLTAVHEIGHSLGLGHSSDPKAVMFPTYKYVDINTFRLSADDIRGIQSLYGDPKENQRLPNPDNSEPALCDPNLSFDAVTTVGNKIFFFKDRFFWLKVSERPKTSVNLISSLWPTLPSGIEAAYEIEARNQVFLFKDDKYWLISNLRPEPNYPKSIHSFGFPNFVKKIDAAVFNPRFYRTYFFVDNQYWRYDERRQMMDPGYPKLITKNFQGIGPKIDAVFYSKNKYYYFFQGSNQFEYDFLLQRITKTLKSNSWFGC

## C#CCCCCN(O)C(=O)/C=C/c1ccc(Cl)cc1Cl
[1]
  TDI: inactive

## C=CC(=O)NCCCN(O)C(=O)/C=C/c1ccc(Cl)cc1Cl
[1]
  TDI: inactive

## COC(=O)/C=C/C(=O)OC [DIMETHYL FUMARATE]
[2]
  K: 0.0589 min⁻¹

## N#CC1(NC(=O)CCCN(O)C(=O)/C=C/c2ccc(Cl)cc2Cl)CC1
[1]
  TDI: inactive

## O=C(/C=C/c1ccc(Cl)cc1Cl)NCCCNC(=O)CI
HEK293
  Activity: Toxic
[1]
  TDI: Active

## O=C(/C=C/c1ccc(Cl)cc1Cl)N(O)CCCCCC1CO1 (stereo not drawn)
[3]
  inhibition (INH): Not Active
[4]
  inhibition (INH): Not Active
[5]
  inhibition (INH): Not Active
Matrilysin
  inhibition (INH): Not Active
Collagenase 3
  inhibition (INH): Not Active
Stromelysin-1
  inhibition (INH): Not Active
Neutrophil collagenase
  inhibition (INH): Not Active
[2]
  K: 0.0012 min⁻¹
Interstitial collagenase
  inhibition (INH): Not Active
[6]
  inhibition (INH): Not Active

## O=C(CCl)NCCCN(O)C(=O)/C=C/c1ccc(Cl)cc1Cl
[1]
  TDI: inactive

## O=C(CCl)NCCN(O)C(=O)/C=C/c1ccc(Cl)cc1Cl
[1]
  TDI: inactive

## C=CC(=O)NCCCCCN(O)C(=O)/C=C/c1ccc(Cl)cc1Cl
[1]
  TDI: inactive

## C=CC(=O)NCCCCCCN(O)C(=O)/C=C/c1ccc(Cl)cc1Cl
[1]
  TDI: inactive

## O=C(CCl)NCCCCN(O)C(=O)/C=C/c1ccc(Cl)cc1Cl
[1]
  TDI: inactive

## O=C(CBr)NCCCCN(O)C(=O)/C=C/c1ccc(Cl)cc1Cl
[1]
  TDI: inactive

## O=C(CBr)NCCN(O)C(=O)/C=C/c1ccc(Cl)cc1Cl
[1]
  TDI: inactive

## O=C(/C=C/c1ccc(Cl)cc1Cl)N(O)CCCCCCC1CO1 (stereo not drawn)
[1]
  TDI: inactive

## O=C(/C=C/c1ccc(Cl)cc1Cl)NCCCCCC1CO1 (stereo not drawn)
[1]
  TDI: inactive

## O=C(NCCCN(O)C(=O)/C=C/c1ccc(Cl)cc1Cl)Oc1ccccc1
[1]
  TDI: inactive

## C=CC(=O)NCCN(O)C(=O)/C=C/c1ccc(Cl)cc1Cl
[1]
  TDI: inactive

## O=C(CI)NCCCCN(O)C(=O)/C=C/c1ccc(Cl)cc1Cl
[7]
  Ratio: 12.4 M⁻¹ s⁻¹

## O=C(CBr)NCCCN(O)C(=O)/C=C/c1ccc(Cl)cc1Cl
[1]
  TDI: inactive

## CC(=O)NCCCN(O)C(=O)/C=C/c1ccc(Cl)cc1Cl
HEK293
  Activity: Non-Toxic
[1]
  TDI: inactive

## O=C(/C=C/c1ccc(Cl)cc1Cl)NCCCN1C(=O)C=CC1=O
HEK293; Homo sapiens, HEK293, 24 h
  IC50: 6 µM
[1]
  TDI: Active

## O=C(NCCCCN(O)C(=O)/C=C/c1ccc(Cl)cc1Cl)C(F)Cl (stereo not drawn)
[1]
  TDI: inactive

## C#CCN(O)C(=O)/C=C/c1ccc(Cl)cc1Cl
[1]
  TDI: inactive

## O=C(/C=C/c1ccc(Cl)cc1Cl)N(O)CCCCN1C(=O)C=CC1=O
[7]
  Ratio: 46.3 M⁻¹ s⁻¹

## C=C(F)C(=O)NCCN(O)C(=O)/C=C/c1ccc(Cl)cc1Cl
[1]
  TDI: inactive

## O=C(/C=C/c1ccc(Cl)cc1Cl)N(O)CCCCC1CO1 (stereo not drawn)
[1]
  TDI: inactive

## O=C(/C=C/c1ccc(Cl)cc1Cl)N(O)CCCN1C(=O)CCC1=O
HEK293
  Activity: Non-Toxic
[1]
  inhibition: inactive

## O=C(/C=C/C(F)F)NCCN(O)C(=O)/C=C/c1ccc(Cl)cc1Cl
[1]
  TDI: inactive

## O=C(CI)NCCCN(O)C(=O)/C=C/c1ccc(Cl)cc1Cl
[3]
  inhibition (INH): Not Active
[4]
  inhibition (INH): Not Active
[5]
  inhibition (INH): Not Active
Matrilysin
  inhibition (INH): Not Active
Collagenase 3
  inhibition (INH): Not Active
Stromelysin-1
  inhibition (INH): Not Active
Neutrophil collagenase
  inhibition (INH): Not Active
[2]
  K: 0.0611 min⁻¹
Interstitial collagenase
  inhibition (INH): Not Active
[6]
  inhibition (INH): Not Active

## C=CC(=O)NCCCCN(O)C(=O)/C=C/c1ccc(Cl)cc1Cl
[1]
  TDI: inactive

## C=C(F)C(=O)NCCCCN(O)C(=O)/C=C/c1ccc(Cl)cc1Cl
[1]
  TDI: inactive

## CS(=O)(=O)SCCCCCCN(O)C(=O)/C=C/c1ccc(Cl)cc1Cl
[7]
  Ratio: 514 M⁻¹ s⁻¹
[8]
  half-life at 1000 µM: < 5 min

## O=C(/C=C/C(F)F)NCCCN(O)C(=O)/C=C/c1ccc(Cl)cc1Cl
[1]
  TDI: inactive

## O=C(NCCN(O)C(=O)/C=C/c1ccc(Cl)cc1Cl)Oc1ccccc1
[1]
  TDI: inactive

## C#CCCN(O)C(=O)/C=C/c1ccc(Cl)cc1Cl
[1]
  TDI: inactive

## O=C(NCCCN(O)C(=O)/C=C/c1ccc(Cl)cc1Cl)C(F)Cl (stereo not drawn)
[1]
  TDI: inactive

## C=C(F)C(=O)NCCCN(O)C(=O)/C=C/c1ccc(Cl)cc1Cl
[1]
  TDI: inactive

## O=C(NCCN(O)C(=O)/C=C/c1ccc(Cl)cc1Cl)C(F)Cl (stereo not drawn)
[1]
  TDI: inactive

## O=C(/C=C/C(F)F)NCCCCN(O)C(=O)/C=C/c1ccc(Cl)cc1Cl
[1]
  TDI: inactive

## C#CCCCN(O)C(=O)/C=C/c1ccc(Cl)cc1Cl
[1]
  TDI: inactive

## O=C(/C=C/c1ccc(Cl)cc1Cl)N(O)CCCN1C(=O)C=CC1=O
[3]
  inhibition (INH): Active
[4]
  inhibition (INH): Active
[5]
  inhibition (INH): Active
Matrilysin
  inhibition (INH): Active
Collagenase 3
  inhibition (INH): Active
Stromelysin-1
  inhibition (INH): Active
Neutrophil collagenase
  inhibition (INH): Active
[2]
  K: 0.0023 min⁻¹
Interstitial collagenase
  inhibition (INH): Active
[6]
  inhibition (INH): Active
